In ChEMBL document CHEMBL1124996, “Synthesis of antimicrobial agents. 3. Syntheses and antibacterial activities of 7-(4-hydroxypiperazin-1-yl)quinolones” (J Med Chem, 1990):
Converted amounts (≈) assume the structure as drawn.

Legend:
Proteus vulgaris = assay: In vitro antibacterial activity against Proteus vulgaris OX-19; type: functional
In short: (§1)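 MIC measured by 2-fold serial agar dilution. The growth medium is given as Mueller–Hinton agar in the text and as sensitivity test agar in the table footnote. Value reported in µg/mL.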

Serratia marcescens = assay: (§2) In vitro antibacterial activity against Serratia; type: functional; in short: as §1
[1] = system: Staphylococcus epidermidis; assay: In vitro antibacterial activity against Staphylococcus epidermidis IAM 1296; type: functional; in short: as §1
Escherichia coli [2] = assay: In vitro antibacterial activity against Escherichia coli KC-14
Klebsiella pneumoniae = assay: In vitro antibacterial activity against Klebsiella pneumoniae PCI-602; type: functional; in short: as §1
[3] = Acute toxicity on intravenous injection in mice; type: organism-based; settings: mouse, in vivo
In short: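 ddY male mice (20–25 g, five per group) given compound by intravenous injection. Compound was dissolved in 1 N NaOH, then brought up in phosphoric acid–saline buffer (pH 7.2). LD50 was determined 7 days later by the Weil method.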

Escherichia coli [4] = assay: (§3) In vitro antibacterial activity against Escherichia coli NHJ JC-2; type: functional, escherichia colin; in short: as §1
Salmonella typhimurium = assay: In vitro antibacterial activity against Salmonella Typhimurium IID 971; type: functional, Salmonella enterica subsp. enterica serovar Typhimurium; settings: Salmonella enterica; in short: as §1
Bacillus subtilis = assay: In vitro antibacterial activity against Bacillus subtilis ATCC 6633; type: functional; in short: as §1
Staphylococcus aureus [5] = assay: In vitro antibacterial activity against Staphylococcus aureus FDA 209P JC-1; type: functional; in short: as §1
[6] = Acute toxicity on oral administration in mice; type: organism-based; settings: mouse, in vivo
In short: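 ddY male mice (20–25 g, five per group) were dosed orally with a suspension in 0.5% sodium carboxymethylcellulose. LD50 was determined 7 days later by the Weil method.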

Staphylococcus aureus [7] = assay: In vitro antibacterial activity against […] aureus IID 803 -; type: functional; in short: as §1
Pseudomonas aeruginosa = assay: In vitro antibacterial activity against Pseudomonas aeruginosa IFO 3445; type: functional; in short: as §1
Staphylococcus aureus [8] = assay: In vitro antibacterial activity against Staphylococcus aureus FDA […] JC-1; type: functional
In short: (§4)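 MIC by 2-fold agar dilution on sensitivity test agar (Mueller–Hinton agar per text), in µg/mL.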

Escherichia coli [9] = assay: In vivo antibacterial activity against Escherichia coli KC-14 (po); type: functional
In short: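 Oral protection test in mice infected with E. coli KC-14. Compound suspended in 0.5% sodium CMC and given orally 1 h after infection. ED50 (mg/kg) calculated from cumulative mortality on day 7 after infection by the shortened Weil method, with 95% confidence limits.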

Escherichia coli [10] = assay: as §3; type: functional, escherichia colin; in short: as §4; remark: listed apart in the source
Serratia = assay: as §2; type: functional; in short: as §4
[11] = Concentration of liberated compound in serum after 240 min at the dose of 50 mg/kg (po).; type: functional, organism-based; set-up: dose 50 mg/kg
In short: (§5)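 ddY male mice (20–25 g, five per group) got 50 mg/kg orally as a 0.5% CMC suspension and were killed by bleeding at 30, 60, 120 or 240 min. Serum was taken after centrifugation at 3000 rpm, 20 min, 4 °C, and deproteinised with 5% aqueous trichloroacetic acid. The released parent quinolone was measured by HPLC with UV detection on an ODS column. Mean ± SE.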

[12] = Concentration of liberated compound in serum after 30 min at the dose of 50 mg/kg (po).; type: ADME, organism-based; set-up: dose 50 mg/kg; settings: in vivo, 0.5 h
In short: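 ddY male mice (20–25 g, five per group) given 50 mg/kg orally as a suspension in 0.5% CMC and killed by bleeding at 30 min. Serum was separated by centrifugation (3000 rpm, 20 min, 4 °C) and deproteinized with 5% aqueous trichloroacetic acid. Liberated NFLX was quantified by reversed-phase (ODS) HPLC with UV detection. Values are mean ± SE.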

[13] = Concentration of liberated compound in serum after 60 min at the dose of 50 mg/kg (po).; type: functional, organism-based; set-up: dose 50 mg/kg; in short: as §5
[14] = Concentration of liberated compound in serum after 120 min at the dose of 50 mg/kg (po).; type: functional, organism-based; set-up: dose 50 mg/kg; in short: as §5

SMILES	MIC (Proteus vulgaris) [µg/mL]	MIC (Serratia marcescens) [µg/mL]	MIC [1] [µg/mL]	MIC (Escherichia coli [2]) [µg/mL]	MIC (Klebsiella pneumoniae) [µg/mL]	LD50 [3] [mg/kg]	MIC (Salmonella typhimurium) [µg/mL]	MIC (Bacillus subtilis) [µg/mL]	LD50 [6] [mg/kg]	MIC (Staphylococcus aureus [7]) [µg/mL]	MIC (Pseudomonas aeruginosa) [µg/mL]	MIC (Staphylococcus aureus [8]) [µg/mL]	ED50 (Escherichia coli [9]) [mg/kg]	MIC (Escherichia coli [10]) [µg/mL]	MIC (Serratia) [µg/mL]	also measured
CCn1cc(C(=O)O)c(=O)c2cc(F)c(N3CCN(O)CC3)cc21	0.05 (≈ 0.149 µM)	3.13 (≈ 9.33 µM)	6.25 (≈ 18.6 µM)	0.39 (≈ 1.16 µM)	0.05 (≈ 0.149 µM)	> 500	0.1 (≈ 0.298 µM)	0.2 (≈ 0.596 µM)	> 4000	1.56 (≈ 4.65 µM)	12.5 (≈ 37.3 µM)					MIC (Escherichia coli [4]): 1.56 µg/mL (≈ 4.65 µM); MIC (Staphylococcus aureus [5]): 0.78 µg/mL (≈ 2.33 µM)
O=C(O)c1cn(C2CC2)c2cc(N3CCN(O)CC3)c(F)cc2c1=O	0.05 (≈ 0.144 µM)	0.78 (≈ 2.25 µM)	1.56 (≈ 4.49 µM)	0.025 (≈ 0.072 µM)	0.025 (≈ 0.072 µM)		0.025 (≈ 0.072 µM)	0.39 (≈ 1.12 µM)	> 4000	0.78 (≈ 2.25 µM)	1.56 (≈ 4.49 µM)	0.39 (≈ 1.12 µM)	0.37	0.1 (≈ 0.288 µM)		
O=C(O)c1cn(C2CC2)c2cc(N3CCNCC3)c(F)cc2c1=O [CIPROFLOXACIN]	0.05 (≈ 0.151 µM)		1.56 (≈ 4.71 µM)	0.0125 (≈ 0.0377 µM)	0.025 (≈ 0.0754 µM)		0.025 (≈ 0.0754 µM)	0.39 (≈ 1.18 µM)		0.78 (≈ 2.35 µM)	0.78 (≈ 2.35 µM)	0.39 (≈ 1.18 µM)	0.84		0.2 (≈ 0.604 µM)	
CCn1cc(C(=O)O)c(=O)c2cc(F)c(N3CCNCC3)cc21 [NORFLOXACIN]	0.1 (≈ 0.313 µM)		3.13 (≈ 9.8 µM)	0.2 (≈ 0.626 µM)	0.1 (≈ 0.313 µM)	314	0.05 (≈ 0.157 µM)	0.39 (≈ 1.22 µM)	> 4000	1.56 (≈ 4.89 µM)	1.56 (≈ 4.89 µM)	0.39 (≈ 1.22 µM)		0.2 (≈ 0.626 µM)	0.39 (≈ 1.22 µM)	Concentration [11]: 0.47 µg/mL; Concentration [12]: 4.14 µg/mL; Concentration [13]: 2.8 µg/mL; Concentration [14]: 1.09 µg/mL
